Measurements taken from ChEMBL document CHEMBL1140441, “Design, synthesis, and activity of analogues of phosphinothricin as inhibitors of glutamine synthetase” (J Med Chem, 2005).

Columns and labels:
Glutamine synthetase [1] = molecular target: T1, Glutamine synthetase (Escherichia coli K-12, UniProt P0A9C5); assay: Inhibitory concentration against glutamine synthetase incubated at 37 degree C for 20 minutes in pH 7.4
T1 sequence (P0A9C5 whole entry): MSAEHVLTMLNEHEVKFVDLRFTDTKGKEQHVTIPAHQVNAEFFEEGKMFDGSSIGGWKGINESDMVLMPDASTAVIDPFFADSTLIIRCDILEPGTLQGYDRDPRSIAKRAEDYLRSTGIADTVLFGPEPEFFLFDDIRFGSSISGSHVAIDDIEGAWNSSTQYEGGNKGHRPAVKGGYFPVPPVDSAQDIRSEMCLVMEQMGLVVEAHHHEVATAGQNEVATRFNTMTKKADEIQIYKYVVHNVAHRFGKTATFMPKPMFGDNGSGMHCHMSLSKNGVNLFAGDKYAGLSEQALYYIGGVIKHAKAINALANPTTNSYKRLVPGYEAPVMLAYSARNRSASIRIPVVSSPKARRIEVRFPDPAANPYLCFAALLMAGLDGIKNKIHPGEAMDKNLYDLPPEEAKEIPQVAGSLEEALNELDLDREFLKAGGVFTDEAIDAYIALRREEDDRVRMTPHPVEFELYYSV
Method in brief: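 Fully activated E. coli strain W GS (30 pkat) in 50 mM Tris-HCl pH 7.4 with 100 mM glutamate, 5 mM ATP, 1 mM NH4Cl and 25 mM MgCl2, run at 37 °C for up to 20 min. Phosphate release was measured from the initial linear rate. IC50 came from linear regression of % control against log concentration.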

Glutamine synthetase [2] = molecular target: T1, Glutamine synthetase; assay: (§1) Binding affinity towards glutamine synthetase
Method in brief: (§2)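 E. coli strain W glutamine synthetase (fully activated), full forward reaction read by inorganic phosphate release at 37 °C, pH 7.4 Tris-HCl. Glutamate was varied from 15 to 80 mM, with ATP and NH4Cl fixed at standard levels. At least four inhibitor levels were tested, each dose at least in triplicate. Ki came from Lineweaver–Burk plots and is given as mean ± SEM.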

Glutamine synthetase [3] = molecular target: T1, Glutamine synthetase; assay: as §1; method in brief: as §2; remark: listed apart in the source

| SMILES | IC50 (Glutamine synthetase [1]) [µM] | Ki (Glutamine synthetase [2]) [µM] | Ki (Glutamine synthetase [3]) [µM] |
| --- | --- | --- | --- |
| NCP(=O)(O)CC[C@H](N)C(=O)O | 1 | 0.59 | 0.59 |
| NCCP(=O)(O)CC[C@H](N)C(=O)O | 55 | 13 | 13 |
| N[C@@H](CCP(=O)(O)CCC(=O)O)C(=O)O | 970 | 150 | 147 |
| CP(=O)(O)CC[C@H](N)C(=O)O | 1.2 | 0.6 | 0.6 |
| N[C@@H](CCP(=O)(O)CO)C(=O)O | 10.4 | 2.1 | 2.1 |
| C[C@@H](N)P(=O)(O)CC[C@H](N)C(=O)O | 31 | 3.4 | 3.4 |
| C[C@H](N)P(=O)(O)CC[C@H](N)C(=O)O (mixture of isomers) | 33 | 3.7 | 3.7 |
